From ChEMBL document CHEMBL4351031, “The development of 2-acetylphenol-donepezil hybrids as multifunctional agents for the treatment of Alzheimer's disease” (Bioorg Med Chem Lett, 2019) come the findings set out here.

Molecules are shown by their SMILES. The source made the active and inactive calls. No cut-off for these calls is given here.

In one series the target is Acetylcholinesterase (Electrophorus electricus, UniProt O42275). The experiment in a line: Inhibition of electric eel AChE using acetylthiocholine iodide incubated for 15 mins as substrate by Ellman's method. A general note: Ellman's reagent forms a yellow product with free thiols.
Sequence of Acetylcholinesterase (O42275 whole entry): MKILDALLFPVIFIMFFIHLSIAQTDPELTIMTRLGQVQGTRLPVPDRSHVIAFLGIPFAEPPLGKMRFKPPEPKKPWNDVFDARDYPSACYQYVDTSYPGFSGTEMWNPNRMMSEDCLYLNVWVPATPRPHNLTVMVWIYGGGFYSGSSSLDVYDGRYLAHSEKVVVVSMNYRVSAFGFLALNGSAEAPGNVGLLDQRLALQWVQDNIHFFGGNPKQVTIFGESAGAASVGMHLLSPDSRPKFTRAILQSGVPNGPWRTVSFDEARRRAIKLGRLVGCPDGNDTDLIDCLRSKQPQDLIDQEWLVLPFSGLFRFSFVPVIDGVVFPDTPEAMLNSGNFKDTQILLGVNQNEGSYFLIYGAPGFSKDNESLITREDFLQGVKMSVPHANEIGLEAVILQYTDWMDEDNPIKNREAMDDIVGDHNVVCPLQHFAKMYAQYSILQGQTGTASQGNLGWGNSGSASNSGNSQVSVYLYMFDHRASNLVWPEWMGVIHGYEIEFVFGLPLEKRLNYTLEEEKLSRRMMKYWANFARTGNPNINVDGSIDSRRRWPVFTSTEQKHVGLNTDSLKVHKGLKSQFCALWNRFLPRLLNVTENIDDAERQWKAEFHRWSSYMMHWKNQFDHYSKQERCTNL
The target of a further series is Cholinesterase (Equus caballus, UniProt P81908). The experiment in a line: Inhibition of equine serum BuChE using S-butyrylthiocholine chloride as substrate incubated for 15 mins by Ellman's method. An outline of the steps:
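Modified Ellman method using equine serum BuChE. […] Values are the mean of three independent experiments, each run in triplicate, with SD.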

The target of series [1] is T1, Amine oxidase [flavin-containing] A (Homo sapiens, UniProt P21397).
T1 sequence (P21397 whole entry): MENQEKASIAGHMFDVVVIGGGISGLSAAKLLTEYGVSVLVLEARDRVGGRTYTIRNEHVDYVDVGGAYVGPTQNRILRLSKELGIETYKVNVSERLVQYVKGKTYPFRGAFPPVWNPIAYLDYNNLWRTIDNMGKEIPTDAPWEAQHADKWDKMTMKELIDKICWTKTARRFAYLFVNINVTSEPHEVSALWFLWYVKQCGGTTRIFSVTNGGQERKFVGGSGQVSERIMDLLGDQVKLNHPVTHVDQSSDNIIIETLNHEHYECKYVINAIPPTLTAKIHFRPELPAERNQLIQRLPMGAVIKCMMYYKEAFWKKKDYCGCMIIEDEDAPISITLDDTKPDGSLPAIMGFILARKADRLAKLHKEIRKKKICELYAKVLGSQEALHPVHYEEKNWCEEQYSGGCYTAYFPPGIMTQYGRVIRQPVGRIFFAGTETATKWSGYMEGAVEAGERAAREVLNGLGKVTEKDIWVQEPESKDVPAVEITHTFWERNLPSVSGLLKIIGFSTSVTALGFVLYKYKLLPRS
Description: Inhibition of human recombinant MAO-A using kynuramine as substrate measured after 30 mins by fluorimetric assay. The method in brief:
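Recombinant human MAO-A inhibition measured by a fluorimetric assay. Each value is the mean of three independent experiments, each run in triplicate, with SD reported.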

The target in series [2] is T2, Amine oxidase [flavin-containing] B (Homo sapiens, UniProt P27338).
T2 sequence (P27338 whole entry): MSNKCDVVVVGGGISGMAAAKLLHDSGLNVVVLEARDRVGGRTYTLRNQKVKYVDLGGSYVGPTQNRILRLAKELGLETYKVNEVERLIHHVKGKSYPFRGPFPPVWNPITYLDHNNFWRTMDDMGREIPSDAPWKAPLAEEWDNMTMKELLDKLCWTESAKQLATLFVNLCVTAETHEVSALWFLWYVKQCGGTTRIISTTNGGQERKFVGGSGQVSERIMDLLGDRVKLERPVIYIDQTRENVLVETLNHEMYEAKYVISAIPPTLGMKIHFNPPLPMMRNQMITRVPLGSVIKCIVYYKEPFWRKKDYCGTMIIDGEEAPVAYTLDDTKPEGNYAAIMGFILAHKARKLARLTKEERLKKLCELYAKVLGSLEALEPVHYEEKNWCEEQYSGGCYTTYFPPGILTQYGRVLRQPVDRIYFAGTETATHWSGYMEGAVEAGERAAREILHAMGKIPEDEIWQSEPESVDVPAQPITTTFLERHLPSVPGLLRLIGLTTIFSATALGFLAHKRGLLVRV
The experiment in a line: Inhibition of human recombinant MAO-B using kynuramine as substrate measured after 30 mins by fluorimetric assay.

A short description of series [3]: Selectivity index, ratio of IC50 for equine serum BuChE using S-butyrylthiocholine chloride as substrate to IC50 for electric eel AChE using acetylthiocholine iodide as substrate by Ellman's method. The method in brief:
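Selectivity index is IC50(eqBuChE)/IC50(EeAChE). Both IC50s come from the modified Ellman method, using Electrophorus electricus AChE and equine serum BuChE. Each IC50 is the mean of three independent experiments, each run in triplicate.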

Series [4] concerns the target Cholinesterase (Equus caballus) (UniProt P81908). Description: Inhibition of equine serum BuChE using S-butyrylthiocholine chloride as substrate at 50 uM incubated for 15 mins by Ellman's method relative to control.
The target of the next series is T3, MAO-A (Homo sapiens, UniProt P21397).
T3 sequence (P21397 whole entry): T1 sequence (P21397 whole entry)
The experiment in a line: Inhibition of human recombinant MAO-A using kynuramine as substrate at 10 uM measured after 30 mins by fluorimetric assay relative to control. Conditions: probe kynuramine.

The nature of series [5]: Permeability of the compound at 100 ug/ml measured after compound dilution in PBS/EtOH buffer (70:30) by PAMPA-BBB assay. In general terms: PAMPA measures passive passage across an artificial lipid membrane.
Series [6] has as its target Acetylcholinesterase (Electrophorus electricus) (UniProt O42275). The experiment in a line: Mixed inhibition of electric eel AChE at 1.5 to 6 uM preincubated with enzyme for 15 mins followed by substrate addition using acetylthiocholine iodide as substrate by double reciprocal Lineweaver-Burk plot analysis.
The nature of series [7]: Metal chelating activity assessed as Cu2+-compound complex formation measured as red shift in absorption spectra at 37.5 uM measured after 30 mins in presence of 37.5 uM CuCl2 by UV-vis spectrophotometric analysis.
A short description of series [8]: Metal chelating activity assessed as Fe2+-compound complex formation at 37.5 uM measured after 30 mins in presence of 37.5 uM FeSO4 by UV-vis spectrophotometric analysis.
Series [9] is described as follows: Metal chelating activity assessed as Zn2+-compound complex formation at 37.5 uM measured after 30 mins in presence of 37.5 uM ZnCl2 by UV-vis spectrophotometric analysis.
Series [10] in a line: Metal chelating activity assessed as Al3+-compound complex formation at 37.5 uM measured after 30 mins in presence of 37.5 uM AlCl3 by UV-vis spectrophotometric analysis.
Series [11] can be described thus: Metal chelating activity assessed as mole fraction of the compound required for Cu2+ -compound complex formation at stoichiometry ratio of 1:1 at 37.5 uM measured after 30 mins in presence of 3.75 to 93.75 uM CuCl2 by UV-vis spectrophotometric analysis. The method in brief: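 Cu2+ complex stoichiometry determined by the molar ratio method. Ascending amounts of CuCl2 were added to the test compound, at a final concentration of 37.5 μM. Absorbance was plotted against mole fraction, and the stoichiometry was taken from the intersection of two fitted straight lines. The final Cu2+ concentration started at 3.75 μM.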

Sequence of Cholinesterase (P81908 whole entry): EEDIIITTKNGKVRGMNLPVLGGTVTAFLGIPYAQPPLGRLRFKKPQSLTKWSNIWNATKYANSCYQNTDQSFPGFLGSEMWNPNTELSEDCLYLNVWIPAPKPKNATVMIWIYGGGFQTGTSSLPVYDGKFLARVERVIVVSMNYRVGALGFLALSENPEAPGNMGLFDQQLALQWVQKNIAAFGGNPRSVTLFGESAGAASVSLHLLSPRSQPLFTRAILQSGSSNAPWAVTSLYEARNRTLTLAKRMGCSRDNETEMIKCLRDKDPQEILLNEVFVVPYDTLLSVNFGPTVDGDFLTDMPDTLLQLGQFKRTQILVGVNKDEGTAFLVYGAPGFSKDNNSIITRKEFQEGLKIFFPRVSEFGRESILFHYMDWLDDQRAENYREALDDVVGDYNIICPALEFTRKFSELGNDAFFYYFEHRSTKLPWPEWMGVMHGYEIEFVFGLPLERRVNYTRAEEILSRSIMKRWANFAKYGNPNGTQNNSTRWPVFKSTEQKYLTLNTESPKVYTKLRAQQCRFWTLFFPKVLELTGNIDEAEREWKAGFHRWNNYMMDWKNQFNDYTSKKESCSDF
Sequence of Cholinesterase (Equus caballus) (P81908 whole entry): as above
Sequence of Acetylcholinesterase (Electrophorus electricus) (O42275 24-633 limits assumed): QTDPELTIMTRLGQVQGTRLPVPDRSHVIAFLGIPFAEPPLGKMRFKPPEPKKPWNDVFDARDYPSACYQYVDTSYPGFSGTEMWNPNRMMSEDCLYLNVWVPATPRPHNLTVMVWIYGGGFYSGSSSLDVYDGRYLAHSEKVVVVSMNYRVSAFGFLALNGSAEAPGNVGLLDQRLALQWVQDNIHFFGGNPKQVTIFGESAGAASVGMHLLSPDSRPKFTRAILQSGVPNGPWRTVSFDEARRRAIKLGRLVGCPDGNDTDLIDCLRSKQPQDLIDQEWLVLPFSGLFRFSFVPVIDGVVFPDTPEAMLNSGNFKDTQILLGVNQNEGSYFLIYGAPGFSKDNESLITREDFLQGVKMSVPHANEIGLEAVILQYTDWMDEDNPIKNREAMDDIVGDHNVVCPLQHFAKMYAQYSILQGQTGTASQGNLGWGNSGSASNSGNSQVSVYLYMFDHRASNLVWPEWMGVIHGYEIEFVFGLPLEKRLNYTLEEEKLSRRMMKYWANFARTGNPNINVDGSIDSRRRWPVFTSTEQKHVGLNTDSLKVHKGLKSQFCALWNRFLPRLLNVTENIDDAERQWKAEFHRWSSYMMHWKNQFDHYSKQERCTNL

As to `CC(=O)c1ccc(OCCCCCCCCCN2CCN(Cc3ccccc3)CC2)cc1O`, the IC50 at Acetylcholinesterase is 6.7 µM; against Cholinesterase, 19.8 µM; in series [1], 19.7 µM; in series [2] it was 21.6 µM. In addition, in series [3], the Ratio IC50 is 2.9.
The matching figures for `CC(=O)c1ccc(OCCCN2CCC(c3ccccc3)CC2)cc1O`: 13.4 µM, 29.4 µM, 24.7 µM, 19.8 µM and 2.2.
Regarding `CC(=O)c1ccc(OCCCCCCCCCCN2CCN(Cc3ccccc3)CC2)cc1O`, the IC50 against Acetylcholinesterase is 6.9 µM; in series [1], 19.8 µM; in series [2], 17.3 µM. The inhibition in series [4] worked out at 15.1%.
Take `CCN(CCCCCCCCCCCCOc1ccc(C(C)=O)c(O)c1)Cc1ccccc1`: the IC50 against Acetylcholinesterase stood at 7.7 µM; at Cholinesterase, 38.9 µM; in [2] it was 33.1 µM. Further, on MAO-A, the inhibition at 0.5 h, 10 µM is less than 10%. In addition, the Ratio IC50 in series [3] was 5.
In the case of `CC(=O)c1ccc(OCCN2CCN(Cc3ccccc3)CC2)cc1O`, the IC50 turned out to be 6.6 µM on Acetylcholinesterase, 26.1 µM in series [1] and 10.2 µM in series [2]. In [4], the inhibition was 11.2%. This compound also returned a Papp at 100 ug/ml in series [5] of 17.4 ×10⁻⁶ cm/s.
Regarding `COc1cc2c(cc1OC)CN(CCCCOc1ccc(C(C)=O)c(O)c1)CC2`, the figures for the half-inhibitory concentration (IC50) (at Acetylcholinesterase; against Cholinesterase; in series [2]) were 15.9 µM, 56.4 µM and 15.7 µM, respectively. Also, the inhibition at 0.5 h, 10 µM on MAO-A is less than 10%. Further, in series [3], the Ratio IC50 was 3.5.
Regarding `CC(=O)c1ccc(OCCCCN2CCc3ccccc3C2)cc1O`, the concentration for half-maximal inhibition (IC50) on Acetylcholinesterase is 5.9 µM; against Cholinesterase it was 47.5 µM; in [2] it was 12.8 µM. Also, the inhibition at 0.5 h, 10 µM on MAO-A was 6.3%. In series [3], the Ratio IC50 turned out to be 8.1.
The matching figures for `CCN(CCCOc1ccc(C(C)=O)c(O)c1)Cc1ccccc1`: 7.2 µM, 18.7 µM, 14.9 µM, less than 10% and 2.6.
The corresponding values for `CCN(CCCCCOc1ccc(C(C)=O)c(O)c1)Cc1ccccc1` are 5.2 µM, 37.2 µM, 29.8 µM, less than 10% and 7.1.
For the compound `CC(=O)c1ccc(OCCCCCCN2CCc3ccccc3C2)cc1O`, the IC50 was found to be 9.2 µM on Acetylcholinesterase, 32.6 µM against Cholinesterase, 21.2 µM in [1] and 26.9 µM in series [2]. The Ratio IC50 in series [3] was determined as 3.5.
For the compound `CCN(CCCCOc1ccc(C(C)=O)c(O)c1)Cc1ccccc1`, the IC50 is 2.9 µM against Acetylcholinesterase, 34.6 µM at Cholinesterase and 16.6 µM in [2]. For the same compound, the inhibition at 0.5 h, 10 µM on MAO-A was less than 10%. The Ratio IC50 in series [3] is 11.9. Also, in series [6], the inhibition result was “Active”. This compound also had a Papp at 100 ug/ml in series [5] of 15.1 ×10⁻⁶ cm/s. Besides, the result in [7] was Active. Also, the result in series [8], in [9] and in series [10] was inactive. For the same compound, the Ratio (mole fraction) in [11] turned out to be 0.97.
Consider `CC(=O)c1ccc(OCCCCCCN2CCC(Cc3ccccc3)CC2)cc1O`, for which the IC50 on Acetylcholinesterase was 7.1 µM; against Cholinesterase it was 66.9 µM; in [1], 22.1 µM; in series [2] it was 15.8 µM. Also, in series [3], the Ratio IC50 was 9.4.

For orientation: IC50 means the concentration that gives 50% inhibition. Usually inhibition stands for the relative decrease from the control value, in per cent. What is called Papp is the rate of passage across a membrane or cell layer, normalised by area and donor concentration. The low end stands for poor permeation, the high end for ready permeation.
